# Measured values published in ChEMBL document CHEMBL5390200, “Synthesis and evaluation of DAG-lactone derivatives with HIV-1 latency reversing activity” (Eur J Med Chem, 2023).
# pEC50, pIC50: −log10 of the molar value.
# Experiments:
# [1] = system: Human immunodeficiency virus 1; assay: HIV1-latency reversing activity in human ACH-2 cell line incubated for 48 hrs; assay type: functional, organism-based; details: Human immunodeficiency virus 1, ACH-2, 48 h
# [2] = Cytotoxicity against human Jurkat cells assessed as reduction in cell viability incubated for 24 hrs by Ghost dye 780 staining based flow cytometric analysis; assay type: toxicity
# [3] = Stability of the compound assessed as porcine liver esterase-mediated hydrolysis measured after 1 to 24 hrs by HPLC analysis; assay type: ADME, Sus scrofa; details: pig, isolated protein; time 1-24 hrs
# In short: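 Compounds taken from 100 mM DMSO stock to 1 mM final in 50 mM HEPES pH 7.2 with 0.01 U PLE, then held at 37 °C. Aliquots sampled at 1, 3, 6 and 24 h and quenched into equal volume MeCN/0.1% TFA. C18 reversed-phase HPLC with 0–95% MeCN gradient over 40 min, UV detection at 245 nm. Residual peak area normalized to 0 h.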
# [4] = molecular target: Protein kinase C delta type (Homo sapiens, UniProt Q05655); assay: Binding affinity to PKCdelta C1B domain (231 to 281 residues) (unknown origin) by 6-methoxynaphthalene DAG lactone probe based fluorescence quenching assay; details: for pIC50: read-out: IC50
# [5] = system: Human immunodeficiency virus 1; assay: HIV1-latency reversing activity in human J-Lat 10.6 cells assessed as change in GFP expression incubated for 24 hrs by flow cytometric analysis; assay type: functional, organism-based; details: Human immunodeficiency virus 1, J-Lat 10.6, 24 h
# In short: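 Cells seeded at 2 × 10^5 per well and exposed to a range of compound concentrations for 24 h; 10 nM PMA served as reference. GFP-positive cells counted by flow cytometry. Means ± SD from at least two independent experiments.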
# [6] = system: Human immunodeficiency virus 1; assay: HIV1-latency reversing activity in human U1 cells incubated for 2 days; assay type: functional, organism-based; details: Human immunodeficiency virus 1, U1, 48 h
# Protein kinase C delta type, sequence (Q05655 whole entry, the tested form may be a part): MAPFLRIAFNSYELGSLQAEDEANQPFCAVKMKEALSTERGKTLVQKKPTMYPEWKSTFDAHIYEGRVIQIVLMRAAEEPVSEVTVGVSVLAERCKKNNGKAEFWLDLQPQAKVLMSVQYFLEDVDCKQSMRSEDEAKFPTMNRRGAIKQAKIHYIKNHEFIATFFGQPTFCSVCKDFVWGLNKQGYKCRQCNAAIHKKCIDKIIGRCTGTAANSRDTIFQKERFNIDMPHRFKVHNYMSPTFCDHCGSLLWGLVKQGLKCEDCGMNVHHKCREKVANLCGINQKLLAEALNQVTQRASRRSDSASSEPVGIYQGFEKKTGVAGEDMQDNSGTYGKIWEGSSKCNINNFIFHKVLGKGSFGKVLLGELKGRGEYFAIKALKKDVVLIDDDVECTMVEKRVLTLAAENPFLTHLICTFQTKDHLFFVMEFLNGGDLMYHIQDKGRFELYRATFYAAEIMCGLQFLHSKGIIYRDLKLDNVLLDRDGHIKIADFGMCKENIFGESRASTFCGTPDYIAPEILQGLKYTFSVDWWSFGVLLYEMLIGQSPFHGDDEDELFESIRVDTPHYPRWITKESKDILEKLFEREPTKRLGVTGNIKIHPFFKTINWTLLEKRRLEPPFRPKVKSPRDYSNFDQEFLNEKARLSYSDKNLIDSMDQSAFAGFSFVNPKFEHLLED
Compound,CC50 at 24 h [2] [nM],pEC50 [5],also measured
CCCCCCCCCCc1ccc2c(c1)N(C)[C@@H](C(C)C)C(=O)N[C@H](CO)C2,–,–,pEC50 [1]: 7.60
CCCCCCCCCC(=O)OCC1(CO)CC(=C(C)C)C(=O)O1 (centres undefined),> 10000,< 5.00,Stability [3]: Unstable; pIC50 [4]: 5.66
CC(C)=C1CC(CO)(COC(=O)C2CCC(C)CC2)OC1=O (centres undefined),–,< 5.00,–
CCCCCCC(CCCCCC)C(=O)OCC1(CO)CC(=C(C)C)C(=O)O1 (centres undefined),> 10000,6.66,Stability [3]: Stable; pIC50 [4]: 6.16
CC(C)=C1CC(CO)(COC(=O)C(C)(C)C)OC1=O (centres undefined),> 10000,< 5.00,Stability [3]: Stable; pIC50 [4]: < 5.00
CCCCCCCC(CCCCCCC)C(=O)OCC1(CO)CC(=C(C)C)C(=O)O1 (centres undefined),> 10000,6.42,–
CC(C)=C1CC(CO)(COC(=O)C(C)C)OC1=O (centres undefined),–,< 5.00,–
CCCCCC(CCCCC)C(=O)OCC1(CO)CC(=C(C)C)C(=O)O1 (centres undefined),> 10000,6.37,–
C=C(C)[C@]12C[C@@H](COC(=O)c3ccccc3)[C@@]34O[C@@]5(O[C@@H]1[C@@H]3[C@@H]1O[C@]1(CO)[C@@H](O)[C@@]1(O)[C@H]4[C@H]([C@H](C)[C@@H]1OC(=O)c1ccccc1)[C@H](C)CCCCCC[C@H]5O)O2,–,–,pEC50 [6]: 10.74
CC(C)=C1CC(CO)(COC(=O)c2ccc3ccccc3c2)OC1=O (centres undefined),–,< 5.00,–
CC(C)=C1CC(CO)(COC(=O)C2CCCCC2)OC1=O (centres undefined),–,< 5.00,–
CCCC(CCC)C(=O)OCC1(CO)CC(=C(C)C)C(=O)O1 (centres undefined),> 10000,5.70,Stability [3]: Stable
CCCCC(=O)OCC1(CO)CC(=C(C)C)C(=O)O1 (centres undefined),–,< 5.00,–
CCC(CC)C(=O)OCC1(CO)CC(=C(C)C)C(=O)O1 (centres undefined),–,< 5.00,–
CCCCC(CCCC)C(=O)OCC1(CO)CC(=C(C)C)C(=O)O1 (centres undefined),> 10000,6.09,–
CC(=O)OCC1(CO)CC(=C(C)C)C(=O)O1 (centres undefined),> 10000,< 5.00,IC50 [4]: Not Active
CC(C)=C1CC(CO)(COC(=O)c2ccccc2)OC1=O (centres undefined),–,< 5.00,–
CCCCCCCCC(CCCCCCCC)C(=O)OCC1(CO)CC(=C(C)C)C(=O)O1 (centres undefined),> 10000,6.47,–
CCCCCCCCCC(CCCCCCCCC)C(=O)OCC1(CO)CC(=C(C)C)C(=O)O1 (centres undefined),> 10000,6.51,pIC50 [4]: 6.25
CC(=O)O[C@@]12C[C@@H](C)[C@@]3(O)[C@@H](C=C(CO)C[C@]4(O)C(=O)C(C)=C[C@@H]34)[C@@H]1C2(C)C [PROSTRATIN],> 10000,–,–
